According to publication PMC3178738 (Bioconjugate chemistry, 2011):
“Also recorded” adds a separate entry of the source.

Assays:
[1] = animal studies, cited from earlier work
[2] = Stability of the aluminum chelates in PBS; format: physicochemical; settings: chemical stability, pH 7.4, 37 °C
Procedure, shortened: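 Al–OH and Al–F chelates of the test chelator, made by reacting it with AlCl3 or AlF3, were incubated in PBS, pH 7.4, at 37 °C. Aluminum loss (demetalation) was followed by RP-HPLC at 3 h, 12 h and 24 h.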

## NODA-MPAA-D-Lys(HSG)-D-Tyr-D-Lys(HSG)-NH2 [IMP485]
[1]; kit formulated IMP485, supporting in vivo stability
  presence in the bone: negligible
[1]; kit formulated IMP485
  clearance from the body: rapid clearance from the body via the kidneys

## AlF(NODA-MPAA) [compound 3]
[2]
  time stable in PBS: over 24 h
[2]; 24 h, RP-HPLC
  loss of aluminum (demetalation): no detectable loss of aluminum; also recorded: no signs of demetalation

## AlOH(NODA-MPAA) [compound 2]
[2]; 3 h, RP-HPLC
  demetalation: 23%
[2]; 12 h, RP-HPLC
  demetalation: 61%
